Sampled rows, rich in hits. Any-hit rate of the full collection: about 1.8%.
EBI2 antag = blocks human EBI2 receptor beta-arrestin signaling | P32249 | EBI2 beta-arrestin recruitment, luminescence, 7a,25-OHC stimulated | inhibition, % at 5 µM | 0.81% of 360,000 active | AID 651636; in the data active means inhibition above about 38%;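 further: enzyme fragment complementation signal reports receptor beta-arrestin coupling in cells; 0% = agonist plus DMSO wells and 100% = wells without agonist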
APJ antag = antagonists of human APJ apelin receptor. P35414. CHO-K1 APJ beta-arrestin complementation, luminescence. inhibition, % at 20 µM. 0.32% of 330,000 active. AID 2521;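 active means inhibition above about 40% at 20 µM, limit read from the data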;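 further: cells challenged with 10 nM apelin-13 agonist together with compound; plate controls were apelin-13 plus DMSO wells for no effect and DMSO wells lacking apelin-13 for full effect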
CXCR6 block = blocks human CXCR6 beta-arrestin recruitment. O00574. CHO-K1 PathHunter CXCR6 beta-arrestin, luminescence. inhibition, % at 20 µM. 0.36% of 360,000 active. AID 602244; in the data active means inhibition above about 34%, passing the limit was not always enough;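 further: antagonist mode with CXCL16 agonist at 10 nM final; 0% = 10 nM CXCL16 with DMSO and 100% = unstimulated wells without agonist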
CCR6 antagonist = antagonists of human CCR6 receptor | P51684 | CHO-K1 CCR6 PathHunter beta-arrestin, luminescence, CCL20-stimulated | inhibition, % at 20 µM | 0.49% of 340,000 active;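 active means compounds whose inhibition of the agonist-driven luminescence signal at 20 µM reaches about 50%, limit read from the data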;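 further: cells stimulated with CCL20 at 14 nM final; plate controls were DMSO with CCL20 for no effect and DMSO without agonist for full effect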
APJ agonist = agonists of human APJ apelin receptor. CHO-K1 APJ PathHunter beta-arrestin, luminescence; 0% DMSO wells, 100% apelin. P35414. AID 2520. activation, % at 20 µM. 0.11% of 330,000 active;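 active means activation more than six SD over the plate average, tested at 20 µM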;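 further: 0% = DMSO alone and 100% = apelin-13 at 10 nM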
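Assay system: CHO-K1 APJ beta-arrestin complementation cell line / Compound: single test compound dose, 20 µM final, 1% DMSO / Times: overnight seeding, 90 min compound at 25 °C, 1 h detection / Technique: beta-gal luminescence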
Beta2AR agonist = activates human beta-2 adrenergic receptor causing internalization | Am2.2-beta2AR cells, FAP receptor internalization, flow cytometry | 0.43% of 340,000 active | response, % (concentration not given with the values) | AID 504454;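 active means response above a set limit, near 3 SD of response in nonfluorescent compounds, cut at about 42% in these data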
Target sequence (P07550 whole entry, looked up): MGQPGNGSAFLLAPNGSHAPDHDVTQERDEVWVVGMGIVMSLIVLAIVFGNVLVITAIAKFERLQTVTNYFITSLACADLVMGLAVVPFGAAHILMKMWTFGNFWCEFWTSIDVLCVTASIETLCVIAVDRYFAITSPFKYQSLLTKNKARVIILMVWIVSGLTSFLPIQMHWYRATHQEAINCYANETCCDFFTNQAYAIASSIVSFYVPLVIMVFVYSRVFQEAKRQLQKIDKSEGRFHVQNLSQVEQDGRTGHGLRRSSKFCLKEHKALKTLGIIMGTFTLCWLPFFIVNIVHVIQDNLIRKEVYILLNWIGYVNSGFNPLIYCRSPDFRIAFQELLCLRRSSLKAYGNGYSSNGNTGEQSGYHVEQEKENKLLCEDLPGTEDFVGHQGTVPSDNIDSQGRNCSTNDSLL
EBI2 conf = EBI2 (human) antagonism, single concentration confirmation. EBI2 beta-arrestin luminescence, 7a,25-OHC antagonism. inhibition, % at 5 µM. 29% of 2,400 active. shares compounds with EBI2 antag. AID 651997;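 active means inhibition of at least 50%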
EBI2 agonist = EBI2 agonism counter-screen; 2,400 tested, under 10 active; activation, % at 5 µM; EBI2-expressing cells, agonist mode, luminescence, 60 min; 0% vehicle, 100% 7α,25-dihydroxycholesterol control; shares compounds with EBI2 antag;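 active means activation of at least 50%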
bGal cs = beta-galactosidase inhibition counter-screen; 1% of 2,400 active; AID 652176; purified beta-galactosidase, luminescent Galacton Star, 15 min; shares compounds with EBI2 antag; inhibition, % at 5 µM;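 active means replicate-average signal at least 3 plate SD below neutral wells, shown as high inhibition, flagging enzyme-inhibiting false positives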;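 further: 0% = DMSO wells with enzyme and 100% = wells lacking enzyme; higher means stronger loss of beta-gal luminescence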
* marks the source's active call; other numbers are inactive results.

For O=C(/C=C/c1ccc(Br)cc1)NC(=S)N1CCOCC1 the results were EBI2 antag 64*, APJ antag -7, CXCR6 block -3, CCR6 antagonist -2, APJ agonist -1, Beta2AR agonist 3, EBI2 conf 48, EBI2 agonist 0 and bGal cs 0.
Screening Cn1cnnc1Sc1ccc(/C=C/C(=O)c2ccc(O)cc2)cc1[N+](=O)[O-] returned EBI2 antag 1, APJ antag 4, CXCR6 block 2, CCR6 antagonist 17, APJ agonist -3 and Beta2AR agonist 28.
Screening COc1ccccc1/C=C/C(=O)N1CCN(S(=O)(=O)c2cc(C)ccc2C)CC1 returned EBI2 antag 85*, APJ antag 9, CXCR6 block 1, CCR6 antagonist 7, APJ agonist -5, Beta2AR agonist 1, EBI2 conf 76*, EBI2 agonist -1 and bGal cs -20.
`Cc1ccc(OCC(=O)N2CCN(C(=O)Cc3ccccc3)CC2)cc1` gave EBI2 antag 58*, APJ antag 7, CXCR6 block 1, CCR6 antagonist -26, APJ agonist -1, Beta2AR agonist 1, EBI2 conf 49, EBI2 agonist -1 and bGal cs -4.
For COc1cc(SC)ccc1C(=O)N1CCN(c2ccccc2F)CC1 the results were EBI2 antag 17, APJ antag -9, CXCR6 block 2, CCR6 antagonist 6, APJ agonist -5 and Beta2AR agonist -5.
For CCOC(=O)C1(Cc2ccc(OC)cc2)CCN(C(=O)c2cc(C)on2)CC1 the results were EBI2 antag 5, APJ antag -8, CXCR6 block -1, CCR6 antagonist 0, APJ agonist 10 and Beta2AR agonist -4.
`COc1ccccc1N1CCN(C(=O)c2cc(-c3ccc(F)cc3)[nH]c2C)CC1` gave EBI2 antag 95*, APJ antag -5, CXCR6 block 8, CCR6 antagonist 7, APJ agonist 1, Beta2AR agonist 9, EBI2 conf 71*, EBI2 agonist -1 and bGal cs -6.
For O=C(/C=C/c1ccc(F)cc1)N1CCN(Cc2ccccc2)CC1 the results were EBI2 antag 93*, APJ antag -7, CXCR6 block -11, CCR6 antagonist 1, APJ agonist 0, Beta2AR agonist -8, EBI2 conf 80*, EBI2 agonist 2 and bGal cs 0.
`Cn1cccc1C(=O)NC1CCCCC1` gave EBI2 antag -2, APJ antag -19, CXCR6 block -19, CCR6 antagonist 7, APJ agonist -3 and Beta2AR agonist -1.
For CC(C)(C)NC(=O)c1cc([N+](=O)[O-])ccc1N1CCCCC1 the results were EBI2 antag 57*, CXCR6 block 0, CCR6 antagonist 8, Beta2AR agonist 0, EBI2 conf 39, EBI2 agonist 0 and bGal cs 3.
Screening O=C1CC(SC(=S)C2CCCC2=O)C(=O)N1 (centres undefined) returned EBI2 antag -8 and CXCR6 block 11.
For CC1CCN(C(=O)c2cc3c(ccc4ccccc43)o2)CC1 the results were EBI2 antag 82*, APJ antag -20, CXCR6 block 5, CCR6 antagonist 31, APJ agonist -6, Beta2AR agonist 2, EBI2 conf 62*, EBI2 agonist 0 and bGal cs -5.
`COc1ccc(C(=O)N2CCN(Cc3ccccc3)CC2)cc1[N+](=O)[O-]` gave EBI2 antag 30, APJ antag 4, CXCR6 block -2, CCR6 antagonist -4, APJ agonist -4 and Beta2AR agonist 0.
`COc1ccc(N2CCN(C(=O)c3csc4ccccc34)CC2)cc1` gave EBI2 antag 53*, APJ antag 9, CXCR6 block -2, CCR6 antagonist 15, APJ agonist -4, Beta2AR agonist 2, EBI2 conf 39, EBI2 agonist 0 and bGal cs 10.
Cc1ccc(C)c(S(=O)(=O)N2CCN(C(=O)CCC(=O)c3cc(C)sc3C)CC2)c1 was read as EBI2 antag 78*, APJ antag -1, CXCR6 block -2, CCR6 antagonist 10, APJ agonist -4, Beta2AR agonist 14, EBI2 conf 51*, EBI2 agonist 4 and bGal cs 3.
COc1cc2nc(SCc3c(C)noc3C)n(CCC3=CCCCC3)c(=O)c2cc1OC was read as EBI2 antag 46*, APJ antag 7, CXCR6 block 27, CCR6 antagonist 22, APJ agonist 9, Beta2AR agonist 5, EBI2 conf 15, EBI2 agonist -1 and bGal cs -6.
O=C(c1cc2ccccc2o1)N1CCN(S(=O)(=O)/C=C/c2ccccc2)CC1 was read as EBI2 antag 92*, APJ antag 1, CXCR6 block -11, CCR6 antagonist 23, APJ agonist -2, Beta2AR agonist -10, EBI2 conf 86*, EBI2 agonist 1 and bGal cs 0.
For CCOC(=O)C1CCN(C(=O)COc2ccc(Cl)cc2)CC1 the results were EBI2 antag 75*, APJ antag 8, CXCR6 block 6, CCR6 antagonist 7, APJ agonist 5, Beta2AR agonist 5, EBI2 conf 54*, EBI2 agonist -2 and bGal cs -10.
Screening C=CCNc1nc(Nc2ccc(OC)c(OC)c2)c2sc(-c3ccccc3)cc2n1 returned EBI2 antag 18 and CXCR6 block 3.
COc1ccc([C@H]2N[C@]3(CCCN(Cc4ccc(Cl)cc4)C3=O)[C@H]3C(=O)N(Cc4ccccc4)C(=O)[C@@H]23)cc1 was read as EBI2 antag 12 and CXCR6 block 3.
For Cc1ccc(S(=O)(=O)N2CCCC2CNC(=O)c2ccc(F)c(F)c2)cc1 (centres undefined) the results were EBI2 antag -7, APJ antag 10, CXCR6 block -5, CCR6 antagonist 10, APJ agonist -3 and Beta2AR agonist -18.
For CC(C)(C)N(Cc1ccccc1)C(=O)COC(=O)CSc1ccc([N+](=O)[O-])cc1 the results were EBI2 antag 5, APJ antag 14, CXCR6 block 0, CCR6 antagonist 4, APJ agonist 5 and Beta2AR agonist 0.
For CC(=O)N1CCC(N(CCN2CCOCC2)C(=S)Nc2ccccc2C)CC1 the results were EBI2 antag 0, APJ antag 7, CXCR6 block 1, CCR6 antagonist -7, APJ agonist -4 and Beta2AR agonist 7.

Screening data from PubChem.
